Our source for the inhibition values is PubChem BioAssay AID1325 (NMMLSC, 2008).

SMILES strings stand for the structures. The campaign covered roughly 190,000 compounds. About 200 (0.11%) were called active. This excerpt belongs to a sample that is enriched for actives. A number with no mark means an inactive call.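 How the source made its calls: active means inhibition above 80%; inactive means the rest.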

Chain of Broad substrate specificity ATP-binding cassette transporter ABCG2 (Homo sapiens) (Q9UNQ0 whole entry, looked up): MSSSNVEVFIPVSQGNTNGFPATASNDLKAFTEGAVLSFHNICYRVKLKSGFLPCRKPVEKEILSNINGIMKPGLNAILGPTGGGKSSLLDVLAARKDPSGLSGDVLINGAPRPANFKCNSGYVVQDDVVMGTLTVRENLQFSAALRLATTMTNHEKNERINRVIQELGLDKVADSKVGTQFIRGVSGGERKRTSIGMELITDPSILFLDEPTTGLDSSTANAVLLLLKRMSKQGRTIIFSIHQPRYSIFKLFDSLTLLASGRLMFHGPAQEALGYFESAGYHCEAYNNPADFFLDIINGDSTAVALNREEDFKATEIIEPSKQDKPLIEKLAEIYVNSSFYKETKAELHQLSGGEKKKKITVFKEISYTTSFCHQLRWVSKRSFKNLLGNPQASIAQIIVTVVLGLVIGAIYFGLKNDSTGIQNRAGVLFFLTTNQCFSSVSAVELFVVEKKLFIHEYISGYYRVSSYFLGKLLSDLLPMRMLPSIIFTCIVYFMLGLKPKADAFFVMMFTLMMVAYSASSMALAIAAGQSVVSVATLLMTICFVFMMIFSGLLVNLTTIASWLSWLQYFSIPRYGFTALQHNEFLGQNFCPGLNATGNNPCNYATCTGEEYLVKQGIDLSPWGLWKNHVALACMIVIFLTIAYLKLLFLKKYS

The target in this assay is Broad substrate specificity ATP-binding cassette transporter ABCG2 (Homo sapiens) (UniProt Q9UNQ0). Briefly: blockers of JC-1 export by ABCG2 – multiplex with ABCB1, IgMXP3 cells, flow cytometry, primary screen (AID 1325).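 Further: 0% = DMSO and 100% = nicardipine control wells.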 The note with it: JC-1 efflux, at 6.6 µM, stronger effect = higher value. In outline:
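test system = two drug-resistant human cell lines, ABCG2 and ABCB1 | amount = 3 million cells/mL final, two lines in 1:1 ratio | reagent = JC-1 transporter substrate | doses = one concentration, 6.6 µM final | incubation = 10 min at 25 °C | signal = flow cytometric JC-1 green MFI at 530 nm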
A general note: In flow cytometry, cells or beads pass a laser one at a time.
As a reminder, the inhibition is the drop in the measured response relative to a control, in per cent. On to `COC(=O)COc1cc(C)cc2oc(=O)c3c(c12)CCCC3`, for which the inhibition was 85.8% (active).
The value for `COc1ccc(-c2nn(CCC#N)cc2C(=O)O)cc1` was 12.1%.
The figure for `CN(C)C(=O)Oc1cc(=O)n2c3c(cccc13)CCC2` is 8.26%.
Regarding `Cc1ccc(-c2nc3ccccc3c(=O)n2-c2ccc(Br)cn2)cc1`, the inhibition is 4.52%.
The figure for `Cc1cc(OCc2cc(C(=O)O)oc2C)c2c3c(c(=O)oc2c1)CCCC3` is -0.16%.
